From paper PMC12413468 (Communications Biology, 2025)

Experiments:
[1] = system: TSC22D family mRNA in HDMEC; assay: qPCR of TSC22D family members in HDMEC; type: cell-based, human; conditions: 1 µM WNK463, 14 hours, two replicates
[2] = system: Cavin1 Tyr156 phosphorylation in HDMEC; assay: Cavin1 Tyr156 phosphorylation, immunoblot in HDMEC; type: cell-based, human; conditions: WNK1 siRNA 72 h or WNK463 1 µM 18 h
Method in brief: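 HDMEC were grown in MCDB 131 with 10% FBS, 10 mM L-glutamine, 10 ng/ml EGF, 1 ug/mL hydrocortisone and penicillin/streptomycin, at 37 °C and 5% CO2. Lysates were made directly in SDS/β-mercaptoethanol sample buffer and immunoblotted for phospho-Cavin1 Tyr156 and total Cavin1. Data are means ± SEM; unpaired two-tailed t-test.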

[3] = system: phospho-SPAK Ser373/phospho-OSR1 Ser325 in HDMEC; assay: phospho-SPAK/phospho-OSR1 immunoblot in HDMEC; type: cell-based, human; conditions: WNK463 1 µM 18 h, unlike OSR1
Method in brief: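 Endothelial cells (HDMEC) were kept in MCDB 131 with 10% FBS, 10 mM L-glutamine, 10 ng/ml EGF, 1 ug/mL hydrocortisone and antibiotics, at 37 °C and 5% CO2. Pan-WNK inhibitor was given at 1 µM for 18 h. Cells were harvested in SDS/DTT/β-mercaptoethanol sample buffer, then immunoblotted with an antibody recognising phospho-SPAK Ser373/phospho-OSR1 Ser325. Results are means ± SEM, compared by unpaired two-tailed t-test.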

[4] = system: HEK293T cells stably expressing TSC22D1-mNeonGreen; assay: TSC22D1-mNeonGreen localization, HEK293T cells; type: cell-based, human; conditions: WNK463 1 µM, 24 h, confocal microscopy, n=1
Method in brief: (§1)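 Stable lines came from a lentiviral vector carrying long-isoform TSC22D1 with a C-terminal mNeonGreen tag, transfected with Lipofectamine 3000. Cells were puromycin-selected and sorted by flow cytometry. Pan-WNK inhibitor was applied at 1 µM for 24 h. Cells on coverslips were fixed (4% PFA, 15 min, RT), permeabilised (0.1% Triton X-100, 4.5 min), blocked with 10% goat serum, stained with antibodies and Alexa secondaries (1:500), mounted with DAPI and imaged by confocal microscopy. In A549, endogenous OSR1 was co-stained.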

[5] = system: A549 cells stably expressing TSC22D1-mNeonGreen; assay: TSC22D1-mNeonGreen localization, A549 cells; type: cell-based, human; conditions: A549, WNK463 1 µM, 24 h
Method in brief: as §1

[6] = system: 3xFLAG-OSR1 / endogenous TSC22D1; type: binding, human; conditions: HEK293T cells, 50 µM CCT blocking peptide, n = 3
Method in brief: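 HEK293T cells were grown in DMEM with 10% FBS and expressed 3xFLAG-OSR1. Endogenous TSC22D1 was co-immunoprecipitated and detected by immunoblot. Three independent experiments.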

## CC(C)(C)NC(=O)c1cncn1C1CCN(c2ccc(-c3nnc(C(F)(F)F)o3)cn2)CC1 [WNK463]
[1]
  mRNA amounts of TSC22D family members: altered mRNA amounts of TSC22D family members
[2]
  total Cavin1 protein amount: little change
[3]
  phosphorylation of SPAK: resistant
[4]
  TSC22D1 puncta: induced TSC22D1 puncta
[5]; confocal microscopy, n = 3
  TSC22D1 puncta: induced TSC22D1 puncta
[5]; immunofluorescence
  localization of endogenous OSR1: colocalized in puncta with tagged TSC22D1

## NH3^+-SAGRRFIVSPVPE-COO^− [SAGRRFIVSPVPE (WT)]
[6]
  association of endogenous TSC22D1 with 3xFLAG-OSR1: prevented their association
